From PubChem
Mdm2 ligase inh: Mdm2 E3 ligase (human) inhibition | Q00987 | cell-based MDM2 ubiquitination luciferase reporter, 2 h; 0 = plate control, 100 = twice control, blank-subtracted | signal enhancement, % at 5 µM | hit rate 0.11% among 210,000;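 active = signal enhancement of 30% or more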;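 also: luminescence tracks abundance of the self-degrading MDM2-luciferase fusion protein; higher signal means inhibition of MDM2 E3 ligase activity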
Target sequence (Q00987 whole entry, looked up, the tested form may be a part): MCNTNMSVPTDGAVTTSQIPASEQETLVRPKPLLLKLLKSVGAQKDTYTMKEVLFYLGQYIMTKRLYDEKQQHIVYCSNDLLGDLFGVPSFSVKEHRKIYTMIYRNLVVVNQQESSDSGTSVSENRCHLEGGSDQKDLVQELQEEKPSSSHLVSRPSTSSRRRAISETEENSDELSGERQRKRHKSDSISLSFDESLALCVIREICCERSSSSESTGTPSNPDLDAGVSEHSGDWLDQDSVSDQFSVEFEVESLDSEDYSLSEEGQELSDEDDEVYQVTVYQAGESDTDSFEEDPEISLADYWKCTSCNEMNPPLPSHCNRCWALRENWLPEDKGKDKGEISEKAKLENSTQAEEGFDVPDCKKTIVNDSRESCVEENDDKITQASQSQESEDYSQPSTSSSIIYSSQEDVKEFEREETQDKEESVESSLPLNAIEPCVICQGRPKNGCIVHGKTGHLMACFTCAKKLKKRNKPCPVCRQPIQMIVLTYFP
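Test system: mammalian cells stably expressing self-ubiquitinating, self-degrading MDM2 E3–luciferase fusion; Amount: 2000 cells in each well; Medium: DMEM; Schedule: 4 h settle plus 2 h compound, 37 °C; Technique: SteadyLite luciferase luminescence after 15 min room-temperature reagent incubation; Benchmarks: plate control and blank wells.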
BB579 growth dn: reduces growth of yeast BB579 in restrictive medium | inhibition, % at 10 µM | hit rate 0.51% among 140,000 | AID 804 | S. cerevisiae BB579 growth, OD615, 48 h;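 active = inhibition above a set limit, 3 SD over the mean compound inhibition, cut at about 44% in these data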
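Assay system: S. cerevisiae DeaD strain BB579 yeast. Medium: CSMM-D restrictive synthetic medium containing dextrose (glucose). Times: 4 h cell preincubation, 48 h compound exposure, 30 °C humidified. Signal: OD615 turbidity measurement. Benchmarks: positive control amphotericin B 10 µg/mL.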
Yeast life ext: extends the lifespan of yeast; hit rate 0.68% among 130,000; AID 775; S. cerevisiae growth with nicotinamide, OD615; deaD strain in restrictive glucose medium; inhibition of the nicotinamide effect, % at 10 µM;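 active = inhibition above a set limit, placed 3 SD over the median of all compounds, cut at about 26% in these data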;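 also: 0% = nicotinamide-treated wells and 100% = cells grown without nicotinamide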
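Assay system: engineered S. cerevisiae DeaD replicative-lifespan strain, galactose-grown log-phase cells; medium: restrictive CSMM-D dextrose medium; also added: nicotinamide, 1.5 mM, co-present with compound; schedule: 48 h compound exposure at 30 °C, humidified; detection: absorbance at 615 nm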
Insulin prom inh: TRM-6 insulin promoter activity inhibition. TRM-6 cells, insulin promoter-eGFP reporter, imaging; reporter expression induced with tamoxifen. hit rate 0.9% among 130,000. AID 1273. inhibition, % at 2 µM;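 active = inhibition above the mean plus 3 SD, with well images judged a real hit on visual review, cut at about 60% in these data, passing the limit was not always enough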
Measles CPE: protection of cells from measles virus; AID 841; Measles virus-infected cells, CPE protection, absorbance; hit rate 1.5% among 140,000; protection (pct of control), % at 4 µM; in the data active = protection mostly above about 24%, no sharp cut-off; inactive = mostly below about 26%
RAM inhibit: blocks the yeast RAM network; hit rate 1.8% among 190,000; S. cerevisiae dse1pr::URA3 reporter, 5-FOA growth OD615, 2 d; analog-sensitive cbk1-as2 kinase mutant strain; inhibition, % at 50 µM; AID 868;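 active = inhibition above a set limit, 3 SD over mean compound inhibition, cut at about 8.4% in these data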;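 also: 0% = DMSO-only wells with no growth and 100% = 10 µM 1-NA-PP1 full growth; inhibition rescues growth on 5-FOA so higher OD means more RAM inhibition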
The depositor's hits bear a star; i = inactive; ? = inconclusive; · = no result shown. Rows were chosen to be rich in hits. Some 4% of all compounds tested hit in one or more screens of this group.

SMILES	Mdm2 ligase inh	BB579 growth dn	Yeast life ext	Insulin prom inh	Measles CPE	RAM inhibit
Cc1cc(C(=O)NCC(c2ccco2)N(C)C)no1 (stereo not drawn)	-1	-1	-12	28	66*	2
CCCCNS(=O)(=O)c1ccc(NC(=O)c2cccs2)cc1	-9	·	·	14	·	4
CC(/C=N/n1c(COc2ccccc2)n[nH]c1=S)=C\c1ccccc1	-6	-2	-11	-34	7	8.4*
O=C(CN1CCCCC1)Nc1ccc(F)c(Cl)c1	-16	4	-2	-30	56*	2
CC(=O)OC(/C(O)=C(\C#N)c1nc2ccccc2[nH]1)c1ccccc1 (stereo not drawn)	-2	-13	-13	-41	4	1
O=[N+]([O-])c1cc2oc3c(c2c(C=NCc2ccccc2)c1O)CCCC3	-4	7	69*	31	24	1
CCCCCn1c(SCC(=O)OCC)nc2cc(C(=O)NCc3ccco3)ccc2c1=O	-8	-33	-1	-29	9	11*
CCn1c(SCC(=O)Nc2ccccc2OC)nc(O)cc1=O	-9	·	·	·	·	·
COc1ccc2sc(NC(C)=O)nc2c1	-12	-29	-20	79*	12	1
Clc1ccc2c(N/N=C/c3ccccc3Br)ccnc2c1	-24	-24	-8	?	13	3
COC(=O)c1cccc(NC(=O)c2cccnc2C(=O)O)c1C	1	·	·	·	·	0
CC1(C2CC(C(F)(F)F)n3nc(C(=O)O)cc3N2)CC1 (stereo not drawn)	0	·	·	·	·	1
O=C(CCl)NC(=O)NC12CC3CC(CC(C3)C1)C2	20	15	35*	58	7	1
O=C(c1ccc(-n2cnnn2)cc1)N1CCOCC1	-18	-13	-8	18	6	2
CCOC(=O)c1c(C)oc2c1c(C(c1cccnc1)N1CCOCC1)c(O)c1ccccc12 (stereo not drawn)	-10	-16	40*	·	4	-1
O=C(Nc1ccccc1Cl)OCc1cncs1	-15	·	·	67*	·	1
O=C(O)C1C2C=CC(C2)C1C(=O)NCCCN1CCOCC1 (stereo not drawn)	6	-1	15	·	5	0
COc1ccc(-c2cc(C(F)(F)F)nc(NCc3ccco3)n2)cc1OC	-10	-58	0	·	4	3
O=C(/C=C/c1cccc([N+](=O)[O-])c1)NCCSCc1c(Cl)cccc1Cl	7	-46	-1	-17	27	9.7*
O=C(CCN1C(=O)c2ccccc2C1=O)C1=NN[C@@H]2C(=O)N(c3ccc4c(c3)OCO4)C(=O)[C@H]12	-11	·	·	·	·	·
c1ccc(-c2cc(-c3ccccc3)n3ncnc3n2)cc1	-14	·	·	69*	·	0
C=CCn1c(O)c(C(CC)=NCCN2CCOCC2)c(=O)[nH]c1=O	-23	20	37*	·	3	1
CC(C)(C)N/N=C/c1cc(Cl)cc([N+](=O)[O-])c1O	-4	92*	-8	8	12	-1
O=C(Nc1ccsc1C(=O)N1CCCC1)c1ccccc1	-2	·	·	91*	·	4
COc1cc(/C=C/C(=O)c2c(O)cc(C)oc2=O)cc(OC)c1O	-10	-17	56*	7	21	0
SMILES	Mdm2 ligase inh	BB579 growth dn	Yeast life ext	Insulin prom inh	Measles CPE	RAM inhibit
CC(=O)Nc1ccc(S(=O)(=O)N(C)CC(=O)OCC(=O)N2CCc3ccccc32)cc1	47*	-38	-11	-64	15	0
COc1ccc(C(=O)OCC(=O)NCC2CCCO2)cc1S(=O)(=O)N1CCCc2ccccc21 (stereo not drawn)	-11	·	·	26	·	1
Cc1ccc2nc(C)cc(C(=O)OCC(=O)Nc3cccnc3Cl)c2c1	-4	·	·	·	·	3
CCc1ccccc1NC(=O)Nc1cccn(Cc2ccccc2F)c1=O	-3	·	·	·	·	2
O=C(COC(=O)c1ccc(Cl)cc1O)NC(=O)C1CCCCC1	-15	·	·	-278	·	4
Cc1ccc2nc(-c3ccc(NS(C)(=O)=O)cc3)cc(-c3ccccc3)c2c1	-10	90*	-30	3	42*	-2
Oc1c(C(Nc2nc3ccccc3s2)c2ccco2)ccc2cccnc12 (stereo not drawn)	5	74*	-6	·	15	-1
COc1ccc(OCC(=O)NNC(=O)c2cccc(O)c2)cc1	-19	·	·	·	·	1
O=C(COC(=O)CCSc1ccc(Cl)cc1)NCc1ccccc1	-19	13	-2	-3	8	0
Cc1ccc(CNC(=O)Cn2cncn2)cc1	-7	-43	-5	24	5	3
CCc1cc(C(=O)OC)c(NC(=O)c2cc(Br)cs2)s1	7	-33	-14	8	9	10*
Nc1nc(Nc2cccc(Cl)c2)n[nH]1	-7	·	·	·	·	·
Clc1ccc(N=c2ssnc2Cl)cc1	-19	77*	·	62	13	-2
CCN1CCN(C(=O)c2ccc(COc3ccc(Cl)cc3)o2)CC1	-1	20	-11	49	42*	2
CC1CCCC(NC(=O)COC(=O)CCc2ccccc2)C1C (stereo not drawn)	-9	·	·	41	·	0
Cc1cc(=O)[nH]c(N/N=C/c2ccc(OC(=O)c3cccnc3)cc2)n1	-2	·	·	-50	·	2
CCc1nc(CN2CCN(c3cc(C(F)(F)F)ccn3)CC2)c(C)[nH]1	-13	·	·	·	·	·
CCn1c(COc2cccc(C)c2C)nnc1SCC(=O)N1CCN(c2ccc(OC)cc2)CC1	-18	-71	-2	-18	2	8.8*
CCOC(=O)c1nn(-c2ccccc2)c2nnc(Cc3ccc(C)cc3)c(=O)n12	-4	-17	10	77*	19	0
CCCOc1ccc(OCCn2nc(C(=O)O)c3ccccc3c2=O)cc1	-16	·	·	-40	·	9.6*
CC(=O)c1c(Nc2ccc3c(c2)OCCO3)oc(C)cc1=O	-6	1	27*	·	18	-1
CCc1cc2c(NCC3CCCO3)ncnc2s1 (stereo not drawn)	-15	-39	-14	74*	15	1
Cc1[nH]n(-c2ccccc2)c(=O)c1/C=N/Nc1nncc(-c2ccccc2)n1	-24	98*	-10	34	4	-2
Cc1ccc(COc2ccc(Br)cc2/C=N/O)cc1	-10	89*	-8	-29	15	4
c1ccc(Cc2nnc3sc(-c4ccncc4)nn23)cc1	3	-74	-2	38	12	3
Cc1occc1-c1nnc(SCC(=O)Nc2nc3ccccc3s2)o1	-5	-2	-3	46	10	4
CC[n+]1c(/C=C/Nc2ccccc2)sc2ccccc21	-11	-9	5	·	4	0
COc1cc(-c2noc(CCCC(=O)NC3CCCCC3)n2)cc(OC)c1OC	-4	-27	-6	46	10	0
